Experimental data from ChEMBL document CHEMBL3627706, “Syntheses and evaluation of substituted aromatic hydroxamates and hydroxamic acids that target Mycobacterium tuberculosis” (2015).
Values after ≈ are worked out from the molar mass of the structure shown.

Key:
[1] = system: Mycobacterium tuberculosis; test: Antimycobacterial activity against Mycobacterium tuberculosis in 7H12 medium by microplate alamar blue assay; type: functional
Procedure, shortened: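 Microplate alamar blue assay against M. tuberculosis in 7H12 medium (7H9 plus casitone, palmitic acid, albumin and catalase). MIC is reported in µM.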

[2] = system: Mycobacterium tuberculosis; test: Antimycobacterial activity against Mycobacterium tuberculosis in GAS medium by microplate alamar blue assay; type: functional
Procedure, shortened: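 Microplate alamar blue assay against M. tuberculosis grown in glycerol-alanine-salts (GAS) medium. MIC is reported in µM.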

Bacillus spizizenii [3] = test: Antibacterial activity against Bacillus subtilis ATCC 6633 after 21 hrs by Kirby-Bauer agar diffusion assay; type: functional
Procedure, shortened: (§1)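 Agar diffusion assay. Test solutions were made at 20 mM in DMSO and diluted 10-fold with MeOH to 2 mM. Plates were incubated at 37 °C for 21 h. Inhibition zone diameters are recorded in mm, with unclear or very unclear zones flagged.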

Staphylococcus aureus = test: Antibacterial activity against Staphylococcus aureus SG511 after 21 hrs by Kirby-Bauer agar diffusion assay; type: functional; procedure, shortened: as §1
Micrococcus luteus [4] = test: Antibacterial activity against Micrococcus luteus ATCC 10240 after 21 hrs by Kirby-Bauer agar diffusion assay; type: functional; procedure, shortened: as §1
Mycolicibacterium vaccae [5] = test: Antibacterial activity against Mycobacterium vaccae IMET 10670 after 44 hrs by Kirby-Bauer agar diffusion assay; type: functional
Procedure, shortened: (§2)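 Test solutions for the agar diffusion assay were 20 mM in DMSO, diluted 10-fold with MeOH to 2 mM. M. vaccae plates were incubated at 37 °C for 44 h. Inhibition zones are recorded in mm, with unclear or very unclear zones flagged.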

Mycolicibacterium vaccae [6] = test: Antibacterial activity against Mycobacterium vaccae IMET 10670 assessed as unclear inhibition zone after 44 hrs by Kirby-Bauer agar diffusion assay; type: functional; procedure, shortened: as §2
Pseudomonas aeruginosa [7] = test: Antibacterial activity against wild type Pseudomonas aeruginosa K799 after 21 hrs by Kirby-Bauer agar diffusion assay; type: functional; procedure, shortened: as §1
Pseudomonas aeruginosa [8] = test: Antibacterial activity against Pseudomonas aeruginosa K799/61 after 21 hrs by Kirby-Bauer agar diffusion assay; type: functional; procedure, shortened: as §1
Escherichia coli [9] = test: Antibacterial activity against Escherichia coli DC2 after 21 hrs by Kirby-Bauer agar diffusion assay; type: functional; procedure, shortened: as §1
Pseudomonas aeruginosa [10] = test: Antibacterial activity against wild type Pseudomonas aeruginosa K799 assessed as unclear inhibition zone after 21 hrs by Kirby-Bauer agar diffusion assay; type: functional; procedure, shortened: as §1
Pseudomonas aeruginosa [11] = test: Antibacterial activity against Pseudomonas aeruginosa K799/61 assessed as unclear inhibition zone after 21 hrs by Kirby-Bauer agar diffusion assay; type: functional; procedure, shortened: as §1
Micrococcus luteus [12] = test: Antibacterial activity against Micrococcus luteus ATCC 10240 assessed as very unclear inhibition zone after 21 hrs by Kirby-Bauer agar diffusion assay; type: functional; procedure, shortened: as §1
Escherichia coli [13] = test: Antibacterial activity against Escherichia coli DC2 assessed as unclear inhibition zone after 21 hrs by Kirby-Bauer agar diffusion assay; type: functional; procedure, shortened: as §1
Mycolicibacterium vaccae [14] = test: Antibacterial activity against Mycobacterium vaccae IMET 10670 assessed as very unclear inhibition zone after 44 hrs by Kirby-Bauer agar diffusion assay; type: functional; procedure, shortened: as §2
Bacillus spizizenii [15] = test: Antibacterial activity against Bacillus subtilis ATCC 6633 at 1.66 microg/ml after 21 hrs by Kirby-Bauer agar diffusion assay; type: functional; details: ATCC 6633, 21 h, read-out: DIZ
Pseudomonas aeruginosa [16] = test: microbe, parasite or virus in culture; details: K799/61, 21 h, read-out: DIZ

Row | SMILES | MIC [1] | MIC [2] | diameter of the inhibition zone (DIZ) (Bacillus spizizenii [3]) | diameter of the inhibition zone (DIZ) (Staphylococcus aureus) | diameter of the inhibition zone (DIZ) (Micrococcus luteus [4]) | diameter of the inhibition zone (DIZ) (Mycolicibacterium vaccae [5]) | diameter of the inhibition zone (DIZ) (Pseudomonas aeruginosa [7]) | other results
1 | O=C(NOCc1ccccc1)c1ccccc1 | > 100 µM | 48.5 µM (≈ 11 µg/mL) |  |  |  |  |  | 
2 | O=C(NOCc1ccccc1)c1ccc([N+](=O)[O-])cc1 | 90.4 µM (≈ 24.6 µg/mL) | 13.6 µM (≈ 3.7 µg/mL) |  |  |  |  |  | 
3 | O=C(NO)c1ccc([N+](=O)[O-])cc1 | 7.79 µM (≈ 1.42 µg/mL) | 0.71 µM (≈ 0.129 µg/mL) | 0 mm | 0 mm | 0 mm | 30 mm | 13 mm | diameter of the inhibition zone (DIZ) (Mycolicibacterium vaccae [6]): 33 mm; diameter of the inhibition zone (DIZ) (Pseudomonas aeruginosa [8]): 0 mm; diameter of the inhibition zone (DIZ) (Escherichia coli [9]): 0 mm
4 | O=C(NOCc1ccccc1)c1ccc(Cl)cc1 | 47.3 µM (≈ 12.4 µg/mL) | 15.5 µM (≈ 4.07 µg/mL) | 19 mm | 19 mm | 19 mm | 15 mm | 14 mm | diameter of the inhibition zone (DIZ) (Pseudomonas aeruginosa [8]): 14 mm; diameter of the inhibition zone (DIZ) (Escherichia coli [9]): 0 mm
5 | C=CCONC(=O)c1ccccc1 | > 100 µM | > 100 µM |  |  |  |  |  | 
6 | CC(C)(C)[Si](C)(C)ONC(=O)c1ccccc1 | > 50 µM | 24.3 µM (≈ 6.11 µg/mL) | 0 mm | 0 mm | 0 mm | 26 mm | 14 mm | diameter of the inhibition zone (DIZ) (Pseudomonas aeruginosa [10]): 18 mm; diameter of the inhibition zone (DIZ) (Pseudomonas aeruginosa [8]): 0 mm; diameter of the inhibition zone (DIZ) (Escherichia coli [9]): 0 mm
7 | C=CCONC(=O)c1ccc([N+](=O)[O-])cc1 | > 100 µM | 37.6 µM (≈ 8.36 µg/mL) |  |  |  |  |  | 
8 | O=C(NOCc1ccccc1)c1ccc(F)cc1 | > 100 µM | 42.3 µM (≈ 10.4 µg/mL) |  |  |  |  |  | 
9 | CCOc1ccc(C(=O)NOCc2ccccc2)cc1 | > 100 µM | 47.3 µM (≈ 12.8 µg/mL) |  |  |  |  |  | 
10 | O=C(NO)c1ccc(F)cc1 | > 100 µM | > 100 µM |  |  |  |  |  | 
11 | CCOc1ccc(C(=O)NO)cc1 | 48.1 µM (≈ 8.71 µg/mL) | > 100 µM | 20 mm | 17 mm | 0 mm | 0 mm | 0 mm | diameter of the inhibition zone (DIZ) (Pseudomonas aeruginosa [11]): 14 mm; diameter of the inhibition zone (DIZ) (Escherichia coli [9]): 0 mm
12 | O=C(NOCc1ccccc1)c1cc([N+](=O)[O-])cc(C(F)(F)F)c1 | > 100 µM | 10.7 µM (≈ 3.62 µg/mL) | 16 mm | 20 mm | 14 mm | 45 mm | 0 mm | diameter of the inhibition zone (DIZ) (Micrococcus luteus [12]): 20 mm; diameter of the inhibition zone (DIZ) (Pseudomonas aeruginosa [8]): 0 mm; diameter of the inhibition zone (DIZ) (Escherichia coli [9]): 0 mm
13 | C=CCONC(=O)c1cc([N+](=O)[O-])cc(C(F)(F)F)c1 | > 100 µM | 43.2 µM (≈ 12.5 µg/mL) |  |  |  |  |  | 
14 | CC(C)(C)[Si](C)(C)ONC(=O)c1cc([N+](=O)[O-])cc(C(F)(F)F)c1 | > 100 µM | > 100 µM | 20 mm | 0 mm | 0 mm | 14 mm | 0 mm | diameter of the inhibition zone (DIZ) (Pseudomonas aeruginosa [8]): 0 mm; diameter of the inhibition zone (DIZ) (Escherichia coli [13]): 17 mm
15 | COC(=O)c1cc([N+](=O)[O-])cc(C(F)(F)F)c1 | > 100 µM | 30 µM (≈ 7.46 µg/mL) |  |  |  |  |  | 
16 | O=C(NO)c1cc([N+](=O)[O-])cc(C(F)(F)F)c1 | 19.5 µM (≈ 4.87 µg/mL) | > 100 µM |  |  |  |  |  | 
17 | O=C(NOCc1ccccc1)c1cc(Br)cc(C(F)(F)F)c1 | > 100 µM | 80.5 µM (≈ 30.1 µg/mL) | 17.5 mm | 20 mm | 16 mm | 26 mm | 0 mm | diameter of the inhibition zone (DIZ) (Mycolicibacterium vaccae [6]): 32 mm; diameter of the inhibition zone (DIZ) (Pseudomonas aeruginosa [8]): 0 mm; diameter of the inhibition zone (DIZ) (Escherichia coli [9]): 10 mm
18 | O=C(CC(=O)OCc1ccccc1)NOCc1ccccc1 | 86.6 µM (≈ 25.9 µg/mL) | 27.1 µM (≈ 8.11 µg/mL) |  |  |  |  |  | 
19 | CC(C)(C)[Si](C)(C)ONC(=O)CC(=O)OCc1ccc([N+](=O)[O-])cc1 | > 100 µM | 3.04 µM (≈ 1.12 µg/mL) |  |  |  |  |  | 
20 | C=CCONC(=O)CC(=O)OCc1ccc([N+](=O)[O-])cc1 | 98.7 µM (≈ 29 µg/mL) | 98.6 µM (≈ 29 µg/mL) |  |  |  |  |  | 
21 | O=C(CC(=O)OCc1ccc([N+](=O)[O-])cc1)NO | > 100 µM | > 100 µM |  |  |  |  |  | 
22 | O=C(NO)c1ccc(Cl)cc1 | > 100 µM | > 100 µM | 0 mm | 0 mm | 0 mm |  | 0 mm | diameter of the inhibition zone (DIZ) (Mycolicibacterium vaccae [14]): 15.5 mm; diameter of the inhibition zone (DIZ) (Pseudomonas aeruginosa [11]): 18 mm; diameter of the inhibition zone (DIZ) (Escherichia coli [9]): 16 mm
23 | O=C(O)c1cn(C2CC2)c2cc(N3CCNCC3)c(F)cc2c1=O [CIPROFLOXACIN] |  |  |  | 18 mm | 0 mm | 20 mm | 23 mm | zone of inhibition at 1.66 µg/mL (Bacillus spizizenii [15]): 19 mm; diameter of the inhibition zone (DIZ) (Pseudomonas aeruginosa [8]): 19 mm; zone of inhibition at 1.66 µg/mL (Pseudomonas aeruginosa [16]): 26 mm
24 | CO[C@H]1/C=C/O[C@@]2(C)Oc3c(C)c(O)c4c(O)c(c(/C=N/N5CCN(C)CC5)c(O)c4c3C2=O)NC(=O)/C(C)=C\C=C\[C@H](C)[C@H](O)[C@@H](C)[C@@H](O)[C@@H](C)[C@H](OC(C)=O)[C@@H]1C [RIFAMPIN] | 0.03 µM (≈ 0.0247 µg/mL) | < 0.016 µM |  |  |  |  |  | 
